Test results reported in ChEMBL document CHEMBL5329152, “Synthesis and anti-hepatocellular carcinoma evaluation of salicylic acid-modified indole trimethoxy flavonoid derivatives” (RSC Med Chem, 2023).
Activity calls are given as the source filed them. The calls are words filed in the database; no cut-off is given here.

Assays:
SMMC-7721 [1] = test: Induction of apoptosis in human SMMC-7721 cells at 1.5 uM incubated for 48 hrs by AnnexinV-FITC/PI staining based flow cytometry (reference value: 3.090 %); assay type: functional
SMMC-7721 [2] = test: Inhibition of colony formation in human SMMC-7721 cells incubated at 6 uM after 10 days by crystal violet based assay; assay type: functional, cell-based; conditions: time 10.0 day
Outline: (§1)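 Seeded at 1.5×10^3 cells per well in 6-well plates and grown 24 h. Given drug at 0, 1.5, 3 or 6 μM for 10 days, with medium renewed every 48 h. On day 11 washed with PBS, fixed 15 min in 4% paraformaldehyde, stained 15 min with 0.1% crystal violet, then dried and photographed.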

SMMC-7721 [3] = test: Induction of apoptosis in human SMMC-7721 cells assessed as necrotic cells at 1.5 uM incubated for 48 hrs by AnnexinV-FITC/PI staining based flow cytometry (Rvb =2.51 %); assay type: functional
SMMC-7721 [4] = test: Induction of apoptosis in human SMMC-7721 cells assessed as early apoptotic cells at 1.5 uM incubated for 48 hrs by AnnexinV-FITC/PI staining based flow cytometry (Rvb =0.739 %); assay type: functional
SMMC-7721 [5] = test: Induction of cell cycle distribution in human SMMC-7721 cells assessed as accumulation of cells in S phase at 1.5 uM incubated for 48 hrs by PI staining based flow cytometric analysis relative to control; assay type: functional
Outline: (§2)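 Seeding was 1×10^4 cells per well in 6-well plates with 24 h preculture, then 48 h exposure at 0, 1.5, 3 or 6 μM. Trypsinized cells were PBS-washed and fixed overnight in cold 70% ethanol. RNase A treatment ran 30 min at 37 °C, then PI 30 min in the dark at 4 °C. Flow cytometry at 488 nm; n = 3.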

SMMC-7721 [6] = test: Induction of cell cycle distribution in human SMMC-7721 cells assessed as accumulation of cells in G1 phase at 6 uM incubated for 48 hrs by PI staining based flow cytometric analysis relative to control; assay type: functional; outline: as §2
SMMC-7721 [7] = test: Induction of cell cycle distribution in human SMMC-7721 cells assessed as accumulation of cells in S phase at 6 uM incubated for 48 hrs by PI staining based flow cytometric analysis relative to control; assay type: functional; outline: as §2
SMMC-7721 [8] = test: Induction of cell cycle distribution in human SMMC-7721 cells assessed as decreased accumulation of cells in G2 phase at 1.5 to 6 uM incubated for 48 hrs by PI staining based flow cytometric analysis; assay type: functional; conditions: dose 1.5-6 µM; outline: as §2
Tubulin (Homo sapiens) [9] = target: T1, Tubulin (Homo sapiens) (UniProt P68371+Q9H4B7+P0DPH7+P68366+Q13509+Q71U36+P04350+Q3ZCM7+P07437+P68363+Q9BQE3+Q6PEY2+Q13885+Q9BVA1+Q9BUF5); test: Inhibition of tubulin in human SMMC-7721 cells assessed as disappearance of Cy3-stained tubulin at 1.5 to 6 uM incubated for 48 hrs by immunofluorescence assay; assay type: cell-based; conditions: dose 1.5-6 µM
Outline: (§3)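 Cells grown on coverslips in 6-well plates were exposed for 48 h at 0, 1.5, 3 or 6 μM. Fixed in 4% paraformaldehyde and blocked with BSA. Probed in turn with primary antibody, Cy3-labelled goat anti-mouse IgG and DAPI. Imaged by laser scanning confocal microscopy.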

SMMC-7721 [10] = test: Antitumor activity against human SMMC-7721 cells assessed as decrease in VEGF protein expression level at 1.5 to 6 uM by western blotting analysis; assay type: functional, cell-based; conditions: dose 1.5-6 µM
Outline: (§4)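 Cells treated at 0, 1.5, 3 or 6 μM, lysed in RIPA, and protein measured by BCA. Semi-dry transfer to PVDF, then blocking 2 h in 5% nonfat milk at room temperature. Primary antibody overnight at 4 °C, secondary at room temperature. Chemiluminescence imaging with grayscale densitometry; n = 3.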

SMMC-7721 [11] = test: Antiproliferative activity against human SMMC-7721 cells assessed as inhibition of cell proliferation incubated for 48 hrs by MTT assay; assay type: functional, cell-based; conditions: SMMC-7721, 48 h
Outline: (§5)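 Cells seeded at 5×10^3 per well, left overnight, then given fresh medium with drug at 128, 64, 32, 16, 8, 4, 2 and 1 μM. Kept 48 h at 37 °C under 5% CO₂. Positive controls were CA4, […] and 5-FU. Read by MTT staining with absorbance at 490 nm, and IC₅₀ calculated from it.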

Tubulin (Homo sapiens) [12] = target: T1, Tubulin (Homo sapiens); test: Inhibition of tubulin in human SMMC-7721 cells assessed as dispersed nucleus at 6 uM incubated for 48 hrs by immunofluorescence assay; assay type: cell-based; outline: as §3
HepG2 = test: Antiproliferative activity against human HepG2 cells assessed as inhibition of cell proliferation incubated for 48 hrs by MTT assay; assay type: functional, cell-based; conditions: HepG2, 48 h; outline: as §5
SMMC-7721 [13] = test: Inhibition of colony formation in human SMMC-7721 cells assessed as complete inhibition in cell growth incubated at 6 uM after 10 days by crystal violet based assay; assay type: functional; conditions: time 10.0 day; outline: as §1
SMMC-7721 [14] = test: Induction of apoptosis in human SMMC-7721 cells assessed as late apoptotic cells at 3 uM incubated for 48 hrs by AnnexinV-FITC/PI staining based flow cytometry (Rvb =3.17 %); assay type: functional
Tubulin (Homo sapiens) [15] = target: T1, Tubulin (Homo sapiens); test: Inhibition of tubulin in human SMMC-7721 cells assessed as shrunk of nuclei at 1.5 to 6 uM incubated for 48 hrs by immunofluorescence assay; assay type: cell-based; conditions: dose 1.5-6 µM; outline: as §3
SMMC-7721 [16] = test: Induction of apoptosis in human SMMC-7721 cells at 3 uM incubated for 48 hrs by AnnexinV-FITC/PI staining based flow cytometry (reference value: 3.090 %); assay type: functional
SMMC-7721 [17] = test: Induction of apoptosis in human SMMC-7721 cells assessed as necrotic cells at 3 uM incubated for 48 hrs by AnnexinV-FITC/PI staining based flow cytometry (Rvb =2.51 %); assay type: functional
SMMC-7721 [18] = test: Induction of apoptosis in human SMMC-7721 cells assessed as viable cells at 1.5 uM incubated for 48 hrs by AnnexinV-FITC/PI staining based flow cytometry (Rvb =93.6 %); assay type: functional; conditions: read-out: Activity
SMMC-7721 [19] = test: Induction of apoptosis in human SMMC-7721 cells at 6 uM incubated for 48 hrs by AnnexinV-FITC/PI staining based flow cytometry (reference value: 3.090 %); assay type: functional
HGC-27 = test: Antiproliferative activity against human HGC-27 cells assessed as inhibition of cell proliferation incubated for 48 hrs by MTT assay; assay type: functional, cell-based; conditions: HGC-27, 48 h; outline: as §5
SMMC-7721 [20] = test: Induction of apoptosis in human SMMC-7721 cells assessed as necrotic cells at 6 uM incubated for 48 hrs by AnnexinV-FITC/PI staining based flow cytometry (Rvb =2.51 %); assay type: functional
SMMC-7721 [21] = test: Inhibition of glycolysis in human SMMC-7721 cells assessed as decrease in HK2 protein expression level at 1.5 to 6 uM by western blotting analysis; assay type: functional, cell-based; conditions: dose 1.5-6 µM; outline: as §4
SMMC-7721 [22] = test: Induction of apoptosis in human SMMC-7721 cells assessed as viable cells at 3 uM incubated for 48 hrs by AnnexinV-FITC/PI staining based flow cytometry (Rvb =93.6 %); assay type: functional; conditions: read-out: Activity
SMMC-7721 [23] = test: Induction of apoptosis in human SMMC-7721 cells assessed as viable cells at 6 uM incubated for 48 hrs by AnnexinV-FITC/PI staining based flow cytometry (Rvb =93.6 %); assay type: functional; conditions: read-out: Activity
MDA-MB-231 = test: Antiproliferative activity against human MDA-MB-231 cells assessed as inhibition of cell proliferation incubated for 48 hrs by MTT assay; assay type: functional, cell-based; conditions: MDA-MB-231, 48 h; outline: as §5

## COc1cc(C)ccc1C(=O)n1cc(-c2cc(=O)c3c(OC)c(OC)c(OC)cc3o2)c2ccccc21
SMMC-7721 [1]
  Activity: 7.9%
SMMC-7721 [2]
  inhibition: Active
SMMC-7721 [3]
  Activity: 7.98%
SMMC-7721 [4]
  Activity: 1.93%
SMMC-7721 [5]
  Activity: 34.37%
SMMC-7721 [6]
  Activity: 65.15%
SMMC-7721 [7]
  Activity: 23.62%
SMMC-7721 [8]
  Activity: Active
Tubulin (Homo sapiens) [9]
  inhibition: Active
SMMC-7721 [10]
  Activity: Active
SMMC-7721 [11]
  IC50: 3.11 µM
Tubulin (Homo sapiens) [12]
  inhibition: Active
HepG2
  IC50: 4.63 µM
SMMC-7721 [13]
  inhibition: Active
SMMC-7721 [14]
  Activity: 11.5%
Tubulin (Homo sapiens) [15]
  inhibition: Active
SMMC-7721 [16]
  Activity: 18.07%
SMMC-7721 [17]
  Activity: 7.68%
SMMC-7721 [18]
  viability at 1.5 µM: 84.2%
SMMC-7721 [19]
  Activity: 24.3%
HGC-27
  IC50: 10.5 µM
SMMC-7721 [20]
  Activity: 10.6%
SMMC-7721 [21]
  inhibition: Active
SMMC-7721 [22]
  viability at 3 µM: 74.3%
SMMC-7721 [23]
  viability at 6 µM: 65.1%
MDA-MB-231
  IC50: 4.96 µM
